Test results from ChEMBL document CHEMBL2029337, “Synthesis and antimicrobial activities of structurally novel S,S'-bis(heterosubstituted) disulfides” (Bioorg Med Chem Lett, 2012).
Values after ≈ are worked out from the molar mass of the structure shown. Active and inactive are the calls of the source. The rule behind the calls is not given here.

Legend:
Staphylococcus aureus [1] = experiment: Antibacterial activity against methicillin-resistant Staphylococcus aureus ATCC 43300 assessed as reduction in bacterial counts at 4 ug/mL after overnight incubation by […] (reference value: 4.02 x 10^8 cfu/mL); assay type: functional
Staphylococcus aureus [2] = experiment: Antibacterial activity against methicillin-resistant Staphylococcus aureus ATCC 43300 assessed as growth inhibition at 50 ug after 24 hrs by agar-diffusion assay in presence of GSH; assay type: functional, organism-based
Procedure, shortened: (§1)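 Kirby-Bauer well diffusion on an MRSA lawn (0.5 McFarland suspension swabbed onto tryptic soy agar). Four test agents sat in wells equidistant from a centre well holding 1 mg of additive in DMSO; a DMSO-only centre well served as vehicle control. After overnight incubation at 37 °C, the inhibition zones were examined for size or shape change.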

Staphylococcus aureus [3] = experiment: Antibacterial activity against methicillin-susceptible Staphylococcus aureus ATCC 25923 assessed as reduction in bacterial counts at 4 ug/mL after overnight incubation […] (reference value: 7.60 x 10^8 cfu/mL); assay type: functional
Procedure, shortened: (§2)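 Viability count assay against S. aureus ATCC 25923. All tubes started at 10⁵ cfu/mL, and viable bacteria were counted before and after incubation with disulfide at the line's concentration. Tubes without disulfide served as the growth reference. Performed in triplicate.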

[4] = Antibacterial activity against Francisella tularensis subspecies holarctica LVS after 48 hrs by broth dilution method; assay type: functional, Francisella tularensis subsp. holarctica LVS
Staphylococcus aureus [5] = experiment: Antibacterial activity against methicillin-susceptible Staphylococcus aureus ATCC 25923 […] by agar dilution method; assay type: functional
Staphylococcus aureus [6] = experiment: Antibacterial activity against methicillin-resistant Staphylococcus aureus ATCC 43300 assessed as growth inhibition at 50 ug after 24 hrs by agar-diffusion assay in presence of PPh3; assay type: functional, organism-based; procedure, shortened: as §1
Staphylococcus aureus [7] = experiment: Antibacterial activity against methicillin-resistant Staphylococcus aureus ATCC 43300 assessed as growth inhibition at 1 mg after 24 hrs by agar-diffusion assay; assay type: functional, organism-based; procedure, shortened: as §1
Staphylococcus aureus [8] = experiment: Antibacterial activity against methicillin-resistant Staphylococcus aureus ATCC 43300 assessed as growth inhibition at 50 ug after 24 hrs by agar-diffusion assay in presence of iPrSSiPr; assay type: functional, organism-based; procedure, shortened: as §1
Staphylococcus aureus [9] = experiment: Antibacterial activity against methicillin-susceptible Staphylococcus aureus ATCC 25923 assessed as reduction in bacterial counts at 2 ug/mL after overnight incubation […] (reference value: 7.60 x 10^8 cfu/mL); assay type: functional; procedure, shortened: as §2
Staphylococcus aureus [10] = experiment: Membrane disrupting activity in methicillin-resistant Staphylococcus aureus ATCC 43300 by scanning electron microscopy; assay type: functional, organism-based
Procedure, shortened: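 Scanning electron microscopy of MRSA cells before and after disulfide treatment during Kirby-Bauer agar diffusion experiments, assessing external cell morphology and cell-wall integrity.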

Staphylococcus aureus [11] = experiment: Antibacterial activity against methicillin-resistant Staphylococcus aureus ATCC 43300 assessed as growth inhibition at 50 ug after 24 hrs by agar-diffusion assay in presence of lysine; assay type: functional, organism-based; procedure, shortened: as §1
Staphylococcus aureus [12] = experiment: Antibacterial activity against methicillin-resistant Staphylococcus aureus ATCC 43300 assessed as growth inhibition at 50 ug after 24 hrs by agar-diffusion assay in presence of valine; assay type: functional, organism-based; procedure, shortened: as §1
Escherichia coli = experiment: Antibacterial activity against Escherichia coli K-12 […] by agar dilution method; assay type: functional, organism-based
Staphylococcus aureus [13] = experiment: Antibacterial activity against methicillin-resistant Staphylococcus aureus ATCC 43300 assessed as growth inhibition at 50 ug after 24 hrs by agar-diffusion assay in presence of CoA; assay type: functional, organism-based; procedure, shortened: as §1
Staphylococcus aureus [14] = experiment: Antibacterial activity against methicillin-resistant Staphylococcus aureus ATCC 43300 […] by agar dilution method; assay type: functional
Staphylococcus aureus [15] = experiment: Antibacterial activity against methicillin-resistant Staphylococcus aureus ATCC 43300 assessed as growth inhibition at 50 ug after 24 hrs by agar-diffusion assay in presence of glycine; assay type: functional, organism-based; procedure, shortened: as §1
Bartonella sp. = experiment: Antibacterial activity against Bartonella ssp. […] by agar dilution method; assay type: functional
[16] = Cytotoxicity against bovine primary aortic endothelial cells at 20 ug/mL after 48 hrs by MTT assay; assay type: cell-based, Bos taurus; conditions: cattle, endothelial cell
Procedure, shortened: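 Primary bovine aortic endothelial cells were kept in EBM-2 with 10% FBS and penicillin/streptomycin at 37 °C under 5% CO₂. Cells were trypsinized, counted and plated in 96-well dishes, then treated for 48 h. MTT was added and formazan dissolved in DMSO; absorbance was read at 540 nm with 660 nm background. Viability is expressed as percent of untreated control.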

Staphylococcus aureus [17] = experiment: Antibacterial activity against methicillin-resistant Staphylococcus aureus ATCC 43300 assessed as growth inhibition at 50 ug after 24 hrs by agar-diffusion assay in presence of cystine; assay type: functional, organism-based
Staphylococcus aureus [18] = experiment: Antibacterial activity against methicillin-resistant Staphylococcus aureus ATCC 43300 assessed as reduction in bacterial counts at 2 ug/mL after overnight incubation by […] (reference value: 4.02 x 10^8 cfu/mL); assay type: functional
Candida albicans = experiment: Antifungal activity against Candida albicans assessed as reduction in viability by trypan blue staining; assay type: functional
Procedure, shortened: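 C. albicans was exposed in YNB to a 1, 0.5, 0.25 and 0.125 series, following the NCCLS fungal protocol. Non-viable cells were stained with trypan blue and counted in a cell-counting chamber under a microscope at 40X. Controls were untreated cells in YNB and cells heat-killed in PBS (boiled 5 min).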

Staphylococcus aureus [19] = experiment: Antibacterial activity against methicillin-resistant Staphylococcus aureus ATCC 43300 assessed as growth inhibition at 20 ug after 24 hrs by agar-diffusion assay in presence of iPrSSiPr; assay type: functional, organism-based; procedure, shortened: as §1
Staphylococcus aureus [20] = experiment: Antibacterial activity against methicillin-resistant Staphylococcus aureus ATCC 43300 assessed as growth inhibition at 20 ug after 24 hrs by agar-diffusion assay in presence of PPh3; assay type: functional, organism-based; procedure, shortened: as §1
Staphylococcus aureus [21] = experiment: Antibacterial activity against methicillin-resistant Staphylococcus aureus ATCC 43300 assessed as growth inhibition at 20 ug after 24 hrs by agar-diffusion assay in presence of lysine; assay type: functional, organism-based; procedure, shortened: as §1
Staphylococcus aureus [22] = experiment: Antibacterial activity against methicillin-resistant Staphylococcus aureus ATCC 43300 assessed as growth inhibition at 20 ug after 24 hrs by agar-diffusion assay in presence of GSH; assay type: functional, organism-based; procedure, shortened: as §1
Staphylococcus aureus [23] = experiment: Antibacterial activity against methicillin-resistant Staphylococcus aureus ATCC 43300 assessed as growth inhibition at 20 ug after 24 hrs by agar-diffusion assay in presence of cystine; assay type: functional, organism-based
Staphylococcus aureus [24] = experiment: Antibacterial activity against methicillin-resistant Staphylococcus aureus ATCC 43300 assessed as growth inhibition at 20 ug after 24 hrs by agar-diffusion assay in presence of glycine; assay type: functional, organism-based; procedure, shortened: as §1
Staphylococcus aureus [25] = experiment: Antibacterial activity against methicillin-resistant Staphylococcus aureus ATCC 43300 assessed as growth inhibition at 20 ug after 24 hrs by agar-diffusion assay in presence of CoA; assay type: functional, organism-based; procedure, shortened: as §1
Staphylococcus aureus [26] = experiment: Antibacterial activity against methicillin-resistant Staphylococcus aureus ATCC 43300 assessed as growth inhibition at 20 ug after 24 hrs by agar-diffusion assay in presence of valine; assay type: functional, organism-based; procedure, shortened: as §1

CC(C)OSSOC(C)C
Activity (Staphylococcus aureus [1]): 2.88 ×10³ CFU/ml | growth inhibition (GI) (Staphylococcus aureus [2]): inactive | Activity (Staphylococcus aureus [3]): 2.04 ×10³ CFU/ml | MIC [4]: 4 µg/mL (≈ 21.9 µM) | MIC (Staphylococcus aureus [5]): 1 µg/mL (≈ 5.49 µM) | growth inhibition (GI) (Staphylococcus aureus [6]): Active | growth inhibition (GI) (Staphylococcus aureus [7]): Active | growth inhibition (GI) (Staphylococcus aureus [8]): Active | Activity (Staphylococcus aureus [9]): 3.86 ×10⁴ CFU/ml | Activity (Staphylococcus aureus [10]): inactive | growth inhibition (GI) (Staphylococcus aureus [11]): Active | growth inhibition (GI) (Staphylococcus aureus [12]): Active | Activity (Escherichia coli): inactive | growth inhibition (GI) (Staphylococcus aureus [13]): inactive | MIC (Staphylococcus aureus [14]): 0.5 µg/mL (≈ 2.74 µM) | growth inhibition (GI) (Staphylococcus aureus [15]): Active | Activity (Bartonella sp.): inactive | Activity [16]: Non-toxic | growth inhibition (GI) (Staphylococcus aureus [17]): inactive | Activity (Staphylococcus aureus [18]): >1.2 ×10⁶ CFU/ml | MIC (Candida albicans): 0.5 µg/mL (≈ 2.74 µM)

C=CC(=O)O[C@H]1C(=O)N(SC)[C@H]1c1ccccc1Cl
growth inhibition (GI) (Staphylococcus aureus [19]): Active | growth inhibition (GI) (Staphylococcus aureus [20]): Active | growth inhibition (GI) (Staphylococcus aureus [21]): Active | growth inhibition (GI) (Staphylococcus aureus [22]): inactive | growth inhibition (GI) (Staphylococcus aureus [23]): inactive | growth inhibition (GI) (Staphylococcus aureus [24]): Active | growth inhibition (GI) (Staphylococcus aureus [25]): inactive | growth inhibition (GI) (Staphylococcus aureus [26]): Active
